Results from ChEMBL document CHEMBL1155470, “Colloid formation by drugs in simulated intestinal fluid” (J Med Chem, 2010).
pIC50: −log10 of the molar value. Structures can show the parent of a compound that is named as a salt. One block for each molecule: values may come before it. The source made the active and inactive calls. No cut-off for these calls is given here.

Assays:
Cruzipain [1] = target: T1, Cruzipain (Trypanosoma cruzi, UniProt P25779); experiment: Inhibition of Trypanosoma cruzi cruzaine preincubated for 5 mins before substrate addition by fluorescence assay in presence of 0.01% Triton X-100
[2] = Colloidal aggregation in fed state simulated intestinal fluid assessed as colloid radius at 50 uM by dynamic light scattering assay in presence of 1% DMSO; format: physicochemical; details: simulated gi fluid
Method in brief: (§1)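 Concentrated DMSO stocks diluted into filtered FeSSIF: blank FeSSIF plus 15 mM sodium taurocholate and 3.75 mM lecithin, dissolved at 37 °C. Final DMSO 1% unless otherwise noted. Particle size by dynamic light scattering at 826.6 nm, detector at 90°, 100% laser power. Values are averages of three or more independent measurements at room temperature.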

Cruzipain [3] = target: T1, Cruzipain; experiment: Inhibition of Trypanosoma cruzi cruzaine preincubated for 5 mins before substrate addition by fluorescence assay in absence of Triton X-100
[4] = Colloidal aggregation in fed state simulated intestinal fluid assessed as colloid radius at 20 uM by dynamic light scattering assay in presence of 1% DMSO; format: physicochemical; details: simulated gi fluid; method in brief: as §1
[5] = Colloidal aggregation in fed state simulated intestinal fluid assessed as colloid radius at 10 uM by dynamic light scattering assay in presence of 1% DMSO; details: simulated gi fluid
[6] = Colloidal aggregation in fed state simulated intestinal fluid by dynamic light scattering-based beads autocorrelation assay in presence of 1% DMSO; format: physicochemical; details: simulated gi fluid
Method in brief: (§2)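 FeSSIF samples examined by DLS (826.6 nm laser, 90° detector, room temperature), comparing autocorrelation curves with blank FeSSIF. The micelle background was checked with 200 nm calibration beads diluted in FeSSIF. Drug samples were made by diluting DMSO stocks into filtered FeSSIF (15 mM taurocholate, 3.75 mM lecithin).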

[7] = Colloidal aggregation in fed state simulated intestinal fluid assessed as colloid radius at 550 uM by dynamic light scattering assay in presence of 2.75% DMSO; details: simulated gi fluid
[8] = Colloidal aggregation in fed state simulated intestinal fluid by dynamic light scattering assay in presence of 0.25% DMSO; format: physicochemical; details: simulated gi fluid; method in brief: as §1
[9] = Colloidal aggregation in fed state simulated intestinal fluid at 550 uM by dynamic light scattering-based beads autocorrelation assay in presence of 2.75% DMSO; format: physicochemical; details: simulated gi fluid; method in brief: as §2
[10] = Colloidal aggregation in fed state simulated intestinal fluid by dynamic light scattering assay in presence of 2.75% DMSO; format: physicochemical; details: simulated gi fluid; method in brief: as §1
[11] = Colloidal aggregation in fed state simulated intestinal fluid by dynamic light scattering assay in presence of 0.6% DMSO; format: physicochemical; details: simulated gi fluid; method in brief: as §1
[12] = Colloidal aggregation in fed state simulated intestinal fluid assessed as colloid radius at 120 uM by dynamic light scattering assay in presence of 1% DMSO; format: physicochemical; details: simulated gi fluid; method in brief: as §1
[13] = Colloidal aggregation in fed state simulated intestinal fluid assessed as colloid radius at 500 uM by dynamic light scattering assay in presence of 1% DMSO; format: physicochemical; details: simulated gi fluid; method in brief: as §1
[14] = Colloidal aggregation in fed state simulated intestinal fluid at 600 uM by dynamic light scattering-based beads autocorrelation assay in presence of 6% DMSO; format: physicochemical; details: simulated gi fluid; method in brief: as §2
[15] = Colloidal aggregation in fed state simulated intestinal fluid by dynamic light scattering assay in presence of 6% DMSO; format: physicochemical; details: simulated gi fluid; method in brief: as §1
[16] = Colloidal aggregation in fed state simulated intestinal fluid assessed as colloid radius at 600 uM by dynamic light scattering assay in presence of 6% DMSO; details: simulated gi fluid
[17] = Colloidal aggregation in phosphate buffer at 200 uM by transmission electron microscopy in presence of 0.2% DMSO; format: physicochemical
Method in brief: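 Drug DMSO stocks diluted into 50 mM phosphate buffer. Samples adsorbed ~30 s onto glow-discharged formvar/carbon-coated copper grids and negatively stained with 2% ammonium molybdate. Imaged by transmission electron microscopy at 80 kV, standard magnification 25 000.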

[18] = Colloidal aggregation in fed state simulated intestinal fluid by dynamic light scattering assay in presence of 3% DMSO; format: physicochemical; details: simulated gi fluid; method in brief: as §1
[19] = Colloidal aggregation in fed state simulated intestinal fluid assessed as colloid radius at 100 uM by dynamic light scattering assay in presence of 1% DMSO; format: physicochemical; details: simulated gi fluid; method in brief: as §1
[20] = Aggregation-based binding affinity to beta-lactamase AmpC at 700 uM in fed state simulated intestinal fluid after 30 mins by silver staining in presence of 3% DMSO
Method in brief: (§3)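 Cosedimentation in FeSSIF, with and without 2 μg AmpC β-lactamase added per sample. Samples centrifuged at 16000g for 30 min at room temperature. Supernatant removed completely; pellets resuspended in DMSO plus 50 mM KPi pH 7.0 and run on SDS-PAGE. Protein detected by silver staining. Drug-only pellets included as background controls.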

[21] = Binding affinity to beta-lactamase AmpC at 700 uM after 30 mins by SDS-PAGE; method in brief: as §3
[22] = Colloidal aggregation in fed state simulated intestinal fluid by dynamic light scattering assay in presence of 0.5% DMSO; format: physicochemical; details: simulated gi fluid; method in brief: as §1
[23] = Colloidal aggregation in fed state simulated intestinal fluid assessed as colloid radius at 600 uM by dynamic light scattering assay in presence of 3% DMSO; format: physicochemical; details: simulated gi fluid; method in brief: as §1
[24] = Colloidal aggregation in fed state simulated intestinal fluid at 700 uM by transmission electron microscopy in presence of 3% DMSO; format: physicochemical; details: simulated gi fluid
Method in brief: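 Drug DMSO stocks diluted into FeSSIF. Samples adsorbed ~30 s onto glow-discharged formvar/carbon-coated copper grids and negatively stained with 2% ammonium molybdate. Viewed by transmission electron microscopy at 80 kV, standard magnification 25 000, calibrated with catalase crystals and ferritin.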

T1 sequence (P25779 whole entry): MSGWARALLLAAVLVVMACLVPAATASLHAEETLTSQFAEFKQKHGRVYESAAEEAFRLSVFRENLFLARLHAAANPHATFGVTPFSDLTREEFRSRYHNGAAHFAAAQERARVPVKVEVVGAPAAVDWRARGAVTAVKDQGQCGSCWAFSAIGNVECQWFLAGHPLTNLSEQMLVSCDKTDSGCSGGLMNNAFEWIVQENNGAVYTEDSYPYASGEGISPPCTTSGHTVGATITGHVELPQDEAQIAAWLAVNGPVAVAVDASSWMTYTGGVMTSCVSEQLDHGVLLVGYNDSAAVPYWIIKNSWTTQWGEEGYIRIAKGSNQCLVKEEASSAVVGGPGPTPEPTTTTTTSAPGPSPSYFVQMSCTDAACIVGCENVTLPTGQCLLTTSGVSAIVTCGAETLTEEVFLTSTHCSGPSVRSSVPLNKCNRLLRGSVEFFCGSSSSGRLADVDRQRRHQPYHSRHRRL

SMILES: Cc1c(O)cccc1C(=O)N[C@@H](CSc1ccccc1)[C@H](O)CN1C[C@H]2CCCC[C@H]2C[C@H]1C(=O)NC(C)(C)C
pIC50 (Cruzipain [1]): < 3.52
Activity [4]: 690.7 nm
pIC50 (Cruzipain [3]): 3.84

SMILES: Cc1c(C)c2c(c(C)c1OC(=O)c1cccnc1)CC[C@@](C)(CCC[C@H](C)CCC[C@H](C)CCCC(C)C)O2 (racemic)
pIC50 (Cruzipain [1]): < 3.40
Activity [5]: 104.1 nm
Activity [6]: Active
Activity [2]: 55.7 nm
pIC50 (Cruzipain [3]): 4.01

SMILES: CCCCc1oc2ccccc2c1C(=O)c1cc(I)c(OCCN(CC)CC)c(I)c1 [AMIODARONE HYDROCHLORIDE]
pIC50 (Cruzipain [1]): 3.69
pIC50 (Cruzipain [3]): 5.40

SMILES: CCOc1nc2cccc(C(=O)OC(C)OC(=O)OC3CCCCC3)c2n1Cc1ccc(-c2ccccc2-c2nnn[nH]2)cc1 (stereo unspecified) [CANDESARTAN CILEXETIL]
pIC50 (Cruzipain [1]): 3.77
Activity [7]: 50.1 nm
Activity [8]: 50 µM
Activity [2]: 38.8 nm
Activity [9]: Active
Activity [10]: 550 µM
pIC50 (Cruzipain [3]): 4.38

SMILES: C(=C\c1ccccc1)/CN1CCN(C(c2ccccc2)c2ccccc2)CC1 [CINNARIZINE]
pIC50 (Cruzipain [1]): < 3.52
pIC50 (Cruzipain [3]): 3.91

SMILES: COC(=O)[C@H](c1ccccc1Cl)N1CCc2sccc2C1 [CLOPIDOGREL BISULFATE]
pIC50 (Cruzipain [1]): < 3.52
pIC50 (Cruzipain [3]): 3.91

Other lines, results leading:

pIC50 (Cruzipain [1]): 4.17
Activity [2]: 1167.7 nm
pIC50 (Cruzipain [3]): 5.15
SMILES: O=C(Nc1cccc2c(=O)cc(-c3nnn[nH]3)oc12)c1ccc(OCCCCc2ccccc2)cc1

pIC50 (Cruzipain [1]): < 3.40
Activity [11]: 120 µM
Activity [12]: 161.8 nm
pIC50 (Cruzipain [3]): 3.90
SMILES: Cc1ccc(-c2cc(C(F)(F)F)nn2-c2ccc(S(N)(=O)=O)cc2)cc1 [CELECOXIB]

Activity [13]: 29.2 nm
SMILES: CN(C)CCCN1c2ccccc2Sc2ccc(Cl)cc21.Cl [CHLORPROMAZINE HYDROCHLORIDE]

pIC50 (Cruzipain [1]): 4.40
Activity [14]: Active
Activity [15]: 600 µM
Activity [5]: 356.1 nm
Activity [16]: 103.7 nm
pIC50 (Cruzipain [3]): 5.22
SMILES: CC(C)/N=c1\cc2n(-c3ccc(Cl)cc3)c3ccccc3nc-2cc1Nc1ccc(Cl)cc1 [CLOFAZIMINE]

pIC50 (Cruzipain [1]): < 3.70
Activity [17]: Active
Activity [18]: 600 µM
Activity [19]: 195.1 nm
Activity [6]: Active
Activity [20]: Active
Activity [21]: inactive
Activity [22]: 100 µM
Activity [23]: 62.8 nm
Activity [24]: Active
pIC50 (Cruzipain [3]): 3.91
SMILES: CC(C)Nc1cccnc1N1CCN(C(=O)c2cc3cc(NS(C)(=O)=O)ccc3[nH]2)CC1.CS(=O)(=O)O [DELAVIRDINE MESYLATE]
